Assay outcomes: PubChem, several laboratories
MC4R ag barr = MC4R agonists recruiting beta-arrestin, primary screen, cell-based, luminescence, agonist arm of biased-ligand search; hit rate 0.98% among 360,000; U2OS MC4R beta-arrestin complementation; percent of melanotan II response, DMSO zero; activation, % at 8.9 µM;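 active = activation above a per-plate cutoff, the mean activation of sample wells on that plate plus 3 SD, cut at about 8% in these data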
Target sequence (P32245 whole entry, looked up): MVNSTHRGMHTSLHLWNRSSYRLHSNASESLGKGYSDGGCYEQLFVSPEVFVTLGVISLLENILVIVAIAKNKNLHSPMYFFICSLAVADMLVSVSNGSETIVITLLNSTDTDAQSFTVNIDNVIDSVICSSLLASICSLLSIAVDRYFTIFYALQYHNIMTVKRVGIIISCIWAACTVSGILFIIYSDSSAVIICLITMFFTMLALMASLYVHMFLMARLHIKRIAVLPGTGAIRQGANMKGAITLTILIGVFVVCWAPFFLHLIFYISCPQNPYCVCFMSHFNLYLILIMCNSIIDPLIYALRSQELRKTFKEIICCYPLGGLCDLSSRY
MC4R antagonist = MC4R antagonists of cAMP signaling, primary screen, cell-based, TR-FRET, antagonist arm of biased-ligand search | MC4R-expressing cells, MTII-stimulated cAMP, LANCE TR-FRET | AID 540295, 2011 | inhibition, % at 6.5 µM | hit rate 0.48% among 360,000;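 active = inhibition above its plate's cutoff, the mean of tested wells on that plate plus 3 SD, cut at about 29% in these data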;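 also: 0% = Melanotan II alone and 100% = Melanotan II plus saturating MCL0020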
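Material: U2OS-MC4R stable cell line | Reagent: Melanotan II challenge after compound preincubation | Doses: One concentration, 6.5 µM nominal | Incubation: 30-min compound preincubation, 1-h Melanotan II challenge, 1-h detection, room temperature | Signal: TR-FRET cAMP assay | Replicates: One well per compound, no replicates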
AI-2 QS mod = Vibrio harveyi AI-2 quorum sensing modulators, primary screen, JMH597 strain, luminescence/OD600 ratio; Vibrio harveyi JMH597 AI-2 luminescence/OD600 ratio, 9 h; active compounds read low; strain lacks LuxN and CqsS sensors; 0 = neutral-control median; activity change, % at 7.5 µM; hit rate 0.4% among 300,000; AID 2094, 2009; in the data active = activity change below about -75%, passing the limit was not always enough;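 also: luminescence divided by OD600 gain over 9 h not by final OD600 alone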
NTR1 agonist = agonists of human NTR1, primary screen, imaging, U2OS cells, beta-arrestin-GFP, high content; hit rate 0.17% among 330,000; activation, % at 20 µM; NTR1-U2OS beta-arrestin-GFP spot imaging, agonist mode; Neurotensin receptor type 1 (Homo sapiens), P30989;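 active = activation at or above 40% of the spot to cytoplasm intensity ratio, with at least 20 cells analyzed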;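 also: 0% = DMSO without peptide and 100% = 100 nM NTR1 peptide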
* hit, by the source's call; . = no result given. A selection: hits, their analogues and other compounds. The true share with any hit is near 1.8%.

SMILES | MC4R ag barr | MC4R antagonist | AI-2 QS mod | NTR1 agonist
O=C(O)c1cc(NC(=O)c2ccccc2F)cc(NC(=O)c2ccccc2F)c1 | 1 | -1 | . | -1
Cc1cccc(C)c1OCC(=O)N/N=C/c1cccnc1 | 2 | 17 | 3 | 0
O=C(NCc1cccnc1)c1ccc([N+](=O)[O-])o1 | 1 | 1 | -109* | 0
CCOC(=O)c1ccc(N/C=C\C(=O)c2cccc(OC)c2)cc1 | 9.4* | -6 | 16 | 5
Cc1cc(C)n2nc(C(=O)OCC(=O)NCc3ccc(Cl)cc3)nc2n1 | -1 | -3 | . | 3
CN1CCN(C(c2ccc(Cl)cc2)c2cc(Cl)c3cccnc3c2O)CC1 (stereo not given) | -3 | -2 | -122* | 18
CC(C)n1cc(CN2CCC(Oc3ccc(C(=O)N4CCCCC4)cc3)CC2)cn1 | -3 | -6 | 13 | 0
O=C(Nc1ccc2c(c1)OCCO2)c1ccc(Br)o1 | -3 | 0 | 14 | -4
O=C(NCc1ccc2c(c1)OCO2)c1c(-c2ccccc2)sc2ccccc12 | 21* | 7 | . | 0
CC1CCCCC12NC(=O)N(CC(=O)Nc1nccs1)C2=O (stereo not given) | 0 | -6 | . | 5
Cc1ccc(CN2C(=O)N/C(=C\c3ccc(N4CCOCC4)cc3)C2=O)cc1 | 8.6* | -2 | 44 | 3
COc1ccc(-c2ccc3c(c2)S(=O)(=O)c2cccc(C(=O)NCc4cccc(OC(F)(F)F)c4)c2C3=O)cc1OC | 4 | 3 | . | 33
COc1ccc(CCN(Cc2cccs2)S(=O)(=O)c2ccc(S(=O)(=O)N3CCCCCC3)cc2)cc1OC | -2 | 5 | 24 | 2
Cc1ccccc1OCc1nnc(SCC(=O)Nc2ccc3nc(SCC(=O)NC(C)(C)C)sc3c2)n1C | 11* | 0 | 15 | 8
CCN1CCN(C(c2ccc(C(F)(F)F)cc2)c2ccc3cccnc3c2O)CC1 (stereo not given) | -3 | 1 | -119* | 10
O=C(COC(=O)[C@H](Cc1ccccc1)NC(=O)c1ccco1)Nc1ccccc1 | -2 | 13 | . | 5
Cc1cc(C)cc(OCC(=O)Nc2nc(-c3cccnc3)cs2)c1 | 9.2* | 7 | 30 | 2
Cc1ccc(NC(=O)NCCSc2ccc(C)cc2)cc1 | 8.5* | 12 | 10 | 1
CNC(=O)/C(C#N)=C/c1cn(CC(=O)NCc2ccco2)c2ccccc12 | -1 | -3 | 22 | -1
O=C(Cc1cnn(-c2ccccc2)c1)c1ccc(O)c(O)c1O | -4 | -6 | 4 | 0
Cc1ccc(C)c(NS(=O)(=O)c2c(C)nc3sccn3c2=O)c1 | -1 | 10 | 19 | -2
O=C(Nc1ccccc1Cl)c1cc(C2CCCN(S(=O)(=O)c3cccs3)C2)on1 (stereo not given) | 0 | 18 | . | .
Cc1ccc(C)c(OCCn2cc(/C=C(\C#N)C(=O)NCc3cccs3)c3ccccc32)c1 | -2 | 1 | 24 | 2
CCCCOc1ccc(-c2nc(=S)[nH][nH]2)cc1 | 0 | 2 | -89* | 0
Cc1cc(=O)[nH]c(SCC(=O)Nc2nnc(SCc3ccccc3)s2)n1 | 8.8* | 3 | 27 | 1
SMILES | MC4R ag barr | MC4R antagonist | AI-2 QS mod | NTR1 agonist
CC(c1ccc(O)cc1)(c1ccc(O)cc1)c1ccc(CCBr)cc1 | 18* | 4 | 94 | 17
O=C(Nc1ccc2c(c1)CCC2)c1cnn2c1NC(c1ccco1)CC2C(F)(F)F (stereo not given) | 17* | 12 | . | -1
O=C(OCC(=O)N1CCc2ccccc21)c1n[nH]c(=O)c2ccccc12 | -2 | -1 | . | -2
O=C(COC(=O)[C@H](Cc1ccccc1)NC(=O)c1cccs1)NC1CC1 | -1 | 21 | 12 | 1
O=C(Nc1cccnc1)c1ccc([N+](=O)[O-])o1 | -1 | 11 | -108* | 2
Cc1noc(C)c1C(=O)N1CCC1(C)C(=O)NS(=O)(=O)c1ccc(Cl)cc1 (stereo not given) | -1 | 13 | . | .
Cc1ccc(NC(=O)COC(=O)c2ccc3c(c2)OCCO3)cc1 | -3 | 18 | . | 0
Cn1nc(-c2ccc(Cl)cc2)nc2c(=O)n(C)c(=O)nc1-2 | . | . | -77* | 4
CCCCc1nnc(NC(=O)CN2C(=O)c3ccccc3C2=O)s1 | -2 | 5 | -86* | 1
CCC(C(=O)OCC(=O)Nc1ccc(SC(F)F)cc1)c1ccccc1 (stereo not given) | -2 | 3 | -89* | .
COc1cc(/C=C/C(=O)O)ccc1O | 0 | 2 | 4 | 5
O=C(CN1CCCCC1)NCC(=O)Nc1ccc(F)c(F)c1F | 0 | -3 | . | 2
COc1ccc(C(=O)OCC(=O)NCC2CCCCC2)c(OC)c1 | -1 | 0 | . | 1
CCOc1ccc(N2C(=O)/C(=C/c3cccs3)N(CC(=O)OC)C2=S)cc1 | 20* | 4 | 7 | 1
COc1cc([N+](=O)[O-])cc(/C=N/NC(=O)Cn2nc(C)cc2C)c1O | -1 | 2 | 75 | -1
COc1ccc(OC)c(C(=O)Cn2nnc(-c3ccc(N4CCOCC4)cc3)n2)c1 | 9.3* | 14 | 12 | 0
N#Cc1ccc(OCC(=O)Nc2nc(-c3cccnc3)cs2)cc1 | 9.1* | 4 | . | 0
Cc1ccc2nc(NCCc3ccccc3)c3nncn3c2c1 | -2 | -2 | 14 | 7
CCCCCCCCCCCCCCCC[N+](C)(C)CCN(Cc1ccc(OC)cc1)c1ncccn1 | 12* | 43* | . | 18
O=C(NC(=S)NNC(=O)c1ccco1)c1ccc(Br)cc1 | -5 | 10 | -128* | 3
Cc1ccc(S(=O)(=O)N2CCCN(C)c3nc4ccccc4nc32)cc1 | 0 | 11 | . | 0
Cc1cc2oc(C(=O)Nc3ccc(S(N)(=O)=O)cc3)c(C)c2cc1Cl | 8.4* | -2 | 28 | -2
Cc1ccc(OCc2n[nH]c(=S)n2C2CCCCC2)cc1 | 5 | 16 | 17 | 3
O=c1cc(-c2ccccc2)cc(-c2ccccc2)n1O | -3 | 10 | -82* | 2
Cc1ccn(CCNC(=O)C2CCC(=O)N(CCc3ccc(Cl)cc3)C2)n1 (stereo not given) | 0 | 7 | 34 | 1
